{"source": "ChEMBL document CHEMBL1759938", "about": "“Antioxidant xanthone derivatives induce cell cycle arrest and apoptosis and enhance cell death induced by cisplatin in NTUB1 cells associated with ROS” (Eur J Med Chem, 2011)", "key": {"[1]": {"test": "Antioxidant activity assessed as ABTS radical scavenging activity", "assay_type": "functional", "summary_of_the_method": "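ABTS (7 mM in deionized water) was mixed with 2.45 mM potassium persulfate to form the radical cation. 180 µL of this solution was combined with 40 µL of sample, and absorbance was read at 630 nm. Vitamin E served as positive control. Mean ± s.e.m., n = 3.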"}, "[2]": {"target": "Xanthine dehydrogenase/oxidase (Homo sapiens, UniProt P47989)", "sequence (P47989 whole entry)": "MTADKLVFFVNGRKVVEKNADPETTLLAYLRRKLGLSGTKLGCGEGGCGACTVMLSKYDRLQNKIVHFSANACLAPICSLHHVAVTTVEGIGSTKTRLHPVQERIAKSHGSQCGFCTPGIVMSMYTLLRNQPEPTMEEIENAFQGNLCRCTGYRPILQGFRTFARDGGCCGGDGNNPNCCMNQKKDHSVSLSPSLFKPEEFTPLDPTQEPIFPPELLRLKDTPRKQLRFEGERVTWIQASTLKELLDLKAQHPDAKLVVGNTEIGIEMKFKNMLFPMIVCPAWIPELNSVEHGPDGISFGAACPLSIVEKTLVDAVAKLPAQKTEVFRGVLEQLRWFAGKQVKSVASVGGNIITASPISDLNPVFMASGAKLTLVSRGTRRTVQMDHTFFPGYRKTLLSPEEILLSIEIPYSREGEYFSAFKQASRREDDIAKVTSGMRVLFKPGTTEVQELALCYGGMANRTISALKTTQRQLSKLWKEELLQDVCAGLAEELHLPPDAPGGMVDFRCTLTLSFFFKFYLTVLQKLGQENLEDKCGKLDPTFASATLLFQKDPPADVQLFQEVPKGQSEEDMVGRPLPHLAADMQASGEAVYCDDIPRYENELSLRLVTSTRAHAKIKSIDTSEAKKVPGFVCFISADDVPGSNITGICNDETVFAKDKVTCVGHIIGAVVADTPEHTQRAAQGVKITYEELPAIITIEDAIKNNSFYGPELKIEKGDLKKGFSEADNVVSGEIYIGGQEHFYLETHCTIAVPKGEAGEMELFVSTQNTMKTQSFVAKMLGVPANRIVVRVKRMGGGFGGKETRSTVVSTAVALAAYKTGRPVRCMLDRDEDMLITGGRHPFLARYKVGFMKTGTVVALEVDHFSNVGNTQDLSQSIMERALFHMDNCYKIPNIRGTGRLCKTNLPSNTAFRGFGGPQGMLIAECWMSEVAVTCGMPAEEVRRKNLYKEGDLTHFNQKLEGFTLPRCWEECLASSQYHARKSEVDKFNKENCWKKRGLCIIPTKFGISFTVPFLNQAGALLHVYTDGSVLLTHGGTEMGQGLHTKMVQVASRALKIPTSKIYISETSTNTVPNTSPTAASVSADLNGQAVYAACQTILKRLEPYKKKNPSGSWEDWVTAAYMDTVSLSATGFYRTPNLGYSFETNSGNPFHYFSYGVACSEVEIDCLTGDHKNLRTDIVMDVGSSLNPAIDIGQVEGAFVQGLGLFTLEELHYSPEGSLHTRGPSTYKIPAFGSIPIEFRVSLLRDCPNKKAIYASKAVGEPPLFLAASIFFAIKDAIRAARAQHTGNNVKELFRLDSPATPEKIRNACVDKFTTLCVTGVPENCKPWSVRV", "test": "Inhibition of xanthine oxidase activity assessed as uric acid formation pretreated for 15 mins before substrate addition measured after 5 mins", "conditions": "for inhibition (INH): 5 min"}, "[3]": {"test": "Antioxidant activity against oxide-induced pBR322 DNA damage at 300 uM by agarose gel electrophoresis", "assay_type": "functional", "summary_of_the_method": "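Supercoiled pBR322 plasmid DNA (500 ng) in phosphate buffer pH 7.4, exposed for 20 min to superoxide generated by xanthine/xanthine oxidase, with or without test agent at 300 µM. SOD and quercetin were positive controls. Strand breaks were resolved by gel electrophoresis.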"}, "[4]": {"test": "Cell cycle arrest in human NTUB1 cells assessed as accumulation in subG1 phase at 40 uM after 24 hrs using propidium iodide by FACS analysis", "assay_type": "functional, cell-based", "summary_of_the_method": "(§1)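 NTUB1 bladder carcinoma cells (3 × 10⁵ or 8 × 10⁵ per 10 cm dish) were exposed to 40 or 60 µM for 24 h. Cells were trypsinized, fixed in ice-cold methanol at −20 °C overnight, and stained with 50 µg/mL propidium iodide for 30 min at room temperature. DNA content was measured by flow cytometry, with the sub-G1 fraction taken as apoptosis. Three independent experiments.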"}, "[5]": {"test": "Cytotoxicity against human NTUB1 cells after 72 hrs by MTT assay", "assay_type": "functional, cell-based", "conditions": "NTUB1, 72 h", "summary_of_the_method": "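NTUB1 cells in RPMI 1640 with 10% FBS were seeded at 1 × 10³ cells/well and left overnight at 37 °C. They were then exposed to graded concentrations for 72 h. MTT was added; plates were spun, the medium removed and DMSO added, and absorbance read at 540 nm. Viability is the ratio to untreated control, and IC50 was taken from the curve. Mean ± S.D., n = 3.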"}, "[6]": {"test": "Induction of apoptosis in human NTUB1 cells assessed as increase in ROS level at 20 to 40 uM after 24 hrs by flow cytometry relative to control", "assay_type": "functional", "summary_of_the_method": "(§2)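 NTUB1 cells in 6-well plates were treated for 24 h at 20 or 40 µM. Controls were 1 mM NAC and 10 µM cisplatin. 10 µM DCFH-DA was added 30 min before harvest; cells were then trypsinized and washed in PBS. DCF green fluorescence was read by flow cytometry through a 525 nm band-pass filter and expressed relative to control. Mean ± S.D., n = 3.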"}, "NTUB1 [7]": {"test_system": "NTUB1", "test": "Induction of apoptosis in human NTUB1 cells assessed as increase in ROS level at 20 uM after 24 hrs by flow cytometry", "assay_type": "functional, cell-based", "summary_of_the_method": "as §2"}, "NTUB1 [8]": {"test_system": "NTUB1", "test": "Induction of apoptosis in human NTUB1 cells assessed as increase in ROS level at 40 uM after 24 hrs by flow cytometry", "assay_type": "functional, cell-based", "summary_of_the_method": "as §2"}, "[9]": {"test": "Cytotoxicity against human SV-HUC1 cells at 0.3 to 50 uM after 72 hrs by MTT assay", "assay_type": "cell-based", "conditions": "sv-huc1, 72 h", "summary_of_the_method": "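SV-HUC1 cells (SV40-immortalized human uroepithelium), grown in F12 with 10% FBS, were seeded at 1 × 10³ cells/well and left overnight. Graded concentrations were applied for 72 h at 37 °C. Read-out was MTT formazan dissolved in DMSO, absorbance at 540 nm. Viability is expressed relative to untreated control. Mean ± S.D., n = 3.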"}, "[10]": {"test": "Cell cycle arrest in human NTUB1 cells assessed as accumulation in subG1 phase at 60 uM after 24 hrs using propidium iodide by FACS analysis", "assay_type": "functional, cell-based", "summary_of_the_method": "as §1"}}, "note": "Activity calls are given as the source filed them. No cut-off for these calls is given here."}
{"molecule": "CCN(CC)CCCOc1ccc2c(=O)c3ccccc3oc2c1", "values": [{"measurement": "IC50", "setting": "[1]; read-out: IC50", "result": 84.9, "unit": "µM"}, {"measurement": "IC50", "setting": "[2]", "result": 56.5, "unit": "µM"}, {"measurement": "inhibition (INH)", "setting": "[2]", "result": "Dose-dependent effect"}, {"measurement": "Activity", "setting": "[3]", "result": "Active"}]}
{"molecule": "O=c1c2ccc(O)cc2oc2cc(OCCCN3CCNCC3)ccc12", "values": [{"measurement": "IC50", "setting": "[1]; read-out: IC50", "result": 65, "unit": "µM"}, {"measurement": "IC50", "setting": "[2]", "result": 91.9, "unit": "µM"}, {"measurement": "inhibition (INH)", "setting": "[2]", "result": "Dose-dependent effect"}]}
{"molecule": "O=c1c2ccccc2oc2cc(OCCCN3CCNCC3)ccc12", "values": [{"measurement": "IC50", "setting": "[1]; read-out: IC50", "result": 75.1, "unit": "µM"}, {"measurement": "IC50", "setting": "[2]", "result": 109, "unit": "µM"}, {"measurement": "inhibition (INH)", "setting": "[2]", "result": "Dose-dependent effect"}, {"measurement": "Activity", "setting": "[3]", "result": "Active"}]}
{"molecule": "O=c1c2ccccc2oc2cc(OCCCN3CCCCC3)ccc12", "values": [{"measurement": "IC50", "setting": "[1]; read-out: IC50", "result": 90, "unit": "µM"}, {"measurement": "Activity", "setting": "[4]", "result": "Active"}, {"measurement": "IC50", "setting": "[5]", "result": 31.2, "unit": "µM"}, {"measurement": "IC50", "setting": "[2]", "result": 37.8, "unit": "µM"}, {"measurement": "inhibition (INH)", "setting": "[2]", "result": "Dose-dependent effect"}, {"measurement": "Activity", "setting": "[3]", "result": "Active"}, {"measurement": "Activity", "setting": "[6]", "result": 250, "unit": "%"}, {"measurement": "Activity", "setting": "NTUB1 [7]", "result": "Active"}]}
{"molecule": "O=c1c2ccc(O)cc2oc2cc(OCCCNC3CC3)ccc12", "values": [{"measurement": "IC50", "setting": "[1]; read-out: IC50", "result": 108, "unit": "µM"}, {"measurement": "IC50", "setting": "[2]", "result": 63, "unit": "µM"}, {"measurement": "inhibition (INH)", "setting": "[2]", "result": "Dose-dependent effect"}, {"measurement": "Activity", "setting": "[3]", "result": "Active"}]}
{"molecule": "O=c1c2ccccc2oc2cc(OCCCN3CCCC3)ccc12", "values": [{"measurement": "IC50", "setting": "[1]", "result": "Not Active"}, {"measurement": "IC50", "setting": "[2]", "result": 65.5, "unit": "µM"}, {"measurement": "inhibition (INH)", "setting": "[2]", "result": "Dose-dependent effect"}, {"measurement": "Activity", "setting": "[3]", "result": "Active"}]}
{"molecule": "VITAMIN E", "values": [{"measurement": "IC50", "setting": "[1]; read-out: IC50", "result": 77.2, "unit": "µM"}]}
{"molecule": "O=c1c2ccc(O)cc2oc2cc(OCCCN3CCCC3)ccc12", "values": [{"measurement": "IC50", "setting": "[1]; read-out: IC50", "result": 88.8, "unit": "µM"}, {"measurement": "IC50", "setting": "[2]", "result": 68.8, "unit": "µM"}, {"measurement": "inhibition (INH)", "setting": "[2]", "result": "Dose-dependent effect"}, {"measurement": "Activity", "setting": "[3]", "result": "Active"}]}
{"molecule": "O=c1c2ccc(O)cc2oc2cc(OCCCN3CCCCC3)ccc12", "values": [{"measurement": "Activity", "setting": "NTUB1 [8]", "result": "Active"}, {"measurement": "IC50", "setting": "[1]; read-out: IC50", "result": 69.3, "unit": "µM"}, {"measurement": "Activity", "setting": "[9]", "result": "Non-toxic"}, {"measurement": "IC50", "setting": "[5]", "result": 35.1, "unit": "µM"}, {"measurement": "IC50", "setting": "[2]", "result": 82.3, "unit": "µM"}, {"measurement": "inhibition (INH)", "setting": "[2]", "result": "Dose-dependent effect"}, {"measurement": "Activity", "setting": "[10]", "result": "Active"}, {"measurement": "Activity", "setting": "[3]", "result": "Active"}, {"measurement": "Activity", "setting": "[6]", "result": 250, "unit": "%"}]}
{"molecule": "Oc1ncnc2[nH]ncc12", "note": "[ALLOPURINOL]", "values": [{"measurement": "inhibition (INH)", "setting": "[2]", "result": "Dose-dependent effect"}]}
{"molecule": "CCN(CC)CCCOc1ccc2c(=O)c3ccc(O)cc3oc2c1", "values": [{"measurement": "IC50", "setting": "[1]; read-out: IC50", "result": 80.5, "unit": "µM"}, {"measurement": "IC50", "setting": "[2]", "result": 53.5, "unit": "µM"}, {"measurement": "inhibition (INH)", "setting": "[2]", "result": "Dose-dependent effect"}]}
{"molecule": "CN1CCN(CCCOc2ccc3c(=O)c4ccccc4oc3c2)CC1", "values": [{"measurement": "IC50", "setting": "[1]; read-out: IC50", "result": 152, "unit": "µM"}, {"measurement": "IC50", "setting": "[2]", "result": 47.3, "unit": "µM"}, {"measurement": "inhibition (INH)", "setting": "[2]", "result": "Dose-dependent effect"}, {"measurement": "Activity", "setting": "[3]", "result": "Active"}]}
{"molecule": "O=c1c2ccc(O)cc2oc2cc(OCCCNC3CCCCC3)ccc12", "values": [{"measurement": "IC50", "setting": "[1]; read-out: IC50", "result": 106, "unit": "µM"}, {"measurement": "IC50", "setting": "[2]", "result": 72.9, "unit": "µM"}, {"measurement": "inhibition (INH)", "setting": "[2]", "result": "Dose-dependent effect"}, {"measurement": "Activity", "setting": "[3]", "result": "Active"}]}
{"molecule": "CN1CCN(CCCOc2ccc3c(=O)c4ccc(O)cc4oc3c2)CC1", "values": [{"measurement": "IC50", "setting": "[1]; read-out: IC50", "result": 76.5, "unit": "µM"}, {"measurement": "IC50", "setting": "[2]", "result": 44.3, "unit": "µM"}, {"measurement": "inhibition (INH)", "setting": "[2]", "result": "Dose-dependent effect"}]}
